Experimental data as given in ChEMBL document CHEMBL1142960, “Synthesis and structure-activity relationships for 2,4-dinitrobenzamide-5-mustards as prodrugs for the Escherichia coli nfsB nitroreductase in gene therapy” (J Med Chem, 2007).
pIC50: −log10 of the molar value. Converted amounts (≈) assume the structure as drawn.

Key:
[1] = tested on: WiDr; assay: Antiproliferative activity against human WiDr NTRneo cells after 18 hrs; type: functional, cell-based
[2] = tested on: EMT6; assay: Antiproliferative activity against mouse EMT6 NTRpuro cells after 18 hrs; type: functional, cell-based; details: EMT6, 18 h
[3] = Stability in alpha MEM at 37 degC after 24 hrs; type: physicochemical; details: read-out: Stability
Summary of the method: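 Percent parent compound remaining, by HPLC, after holding in α-MEM with 5% fetal calf serum at 37 °C for 24 h.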

[4] = tested on: EMT6; assay: Selectivity ratio of IC50 for EMT6 NTR-ve cells to IC50 forEMT6 NTRpuro cells; type: functional, Mus musculus
[5] = Antiproliferative activity against human Skov3 NTRneo cells after 18 hrs; type: functional, cell-based; details: SK-OV-3, 18 h
[6] = tested on: WiDr; assay: Antiproliferative activity against human wild type WiDr NTR-ve cells after 18 hrs; type: functional, cell-based
[7] = Solubility in alpha MEM; type: physicochemical
Summary of the method: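 Solubility (mM) in α-MEM with 5% fetal calf serum at ambient temperature, measured by HPLC.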

[8] = tested on: EMT6; assay: Antiproliferative activity against mouse wild type EMT6 NTR-ve cells after 18 hrs; type: functional, cell-based; details: EMT6, 18 h
[9] = Selectivity ratio of IC50 for Skov3 NTR-ve cells to IC50 for Skov3 NTRneo cells; type: functional, Homo sapiens
[10] = tested on: WiDr; assay: Selectivity ratio of IC50 for WiDr NTR-ve cells to IC50 for WiDr NTRneo cells; type: functional, Homo sapiens
[11] = Antiproliferative activity against human wild type Skov3 NTR-ve cells after 18 hrs; type: functional, cell-based
[12] = tested on: V79; assay: Antiproliferative activity against chinese hamster V79 NTRpuro cells after 18 hrs; type: functional, cell-based; details: Cricetulus griseus, V79, 18 h
[13] = tested on: V79; assay: Selectivity ratio of IC50 for V79 NTR-ve cells to IC50 for V79 NTRpuro cells; type: functional, Cricetulus griseus
[14] = tested on: V79; assay: Antiproliferative activity against chinese hamster wild-type V79 NTR-ve cells after 18 hrs; type: functional, cell-based; details: Cricetulus griseus, V79, 18 h

SMILES	pIC50 [1]	pIC50 [2]	remaining at 24 h [3]	Ratio IC50 [4]	pIC50 [5]	pIC50 [6]	solubility [7]	pIC50 [8]	Ratio IC50 [9]	Ratio IC50 [10]	pIC50 [11]	pIC50 [12]	Ratio IC50 [13]	pIC50 [14]
CS(=O)(=O)OCCN(CCCl)c1cc(C(=O)NCC(O)CO)c([N+](=O)[O-])cc1[N+](=O)[O-] (centres undefined)	5.22	5.42	74%	344	5.30	2.91	2100 µM (≈ 1020 µg/mL)	2.92	286	328	2.86			
O=C(NCCCCN1CCOCC1)c1cc(N(CCCl)CCCl)c([N+](=O)[O-])cc1[N+](=O)[O-]	4.64	5.13	91%	28	5.03	4.17	2000 µM (≈ 985 µg/mL)	3.72	61	3	3.35	4.60	5.9	3.85
CS(=O)(=O)c1cc([N+](=O)[O-])c(N(CCCl)CCCl)cc1C(N)=O	< 4.30	< 4.30	74%		< 4.30	< 4.30	60 µM (≈ 23.1 µg/mL)	< 4.30			< 4.30	< 4.30		< 4.30
COC(=O)CCNC(=O)c1cc(N(CCBr)CCBr)c([N+](=O)[O-])cc1[N+](=O)[O-]	5.68	6.23	70%	149	5.64	4.10	280 µM (≈ 147 µg/mL)	4.12	49	47	3.96	5.96	45	4.28
O=C(NO)c1cc(N(CCBr)CCBr)c([N+](=O)[O-])cc1[N+](=O)[O-]	6.41	7.15	69%	500	6.51	4.35	1200 µM (≈ 547 µg/mL)	4.48	180	92	4.23	6.70	180	4.47
NCCNC(=O)c1cc(N(CCCl)CCCl)c([N+](=O)[O-])cc1[N+](=O)[O-]	5.23	6.43	99%	413	5.17	3.74	9200 µM (≈ 3630 µg/mL)	3.91	69	38	3.38	4.28	11	3.34
O=C(O)CCNC(=O)c1cc(N(CCBr)CCBr)c([N+](=O)[O-])cc1[N+](=O)[O-]	5.12	5.62		17	5.12	4.40	8400 µM (≈ 4300 µg/mL)	4.40	12	4.8	4.17	4.89	45	4.27
O=C(NC(CO)(CO)CO)c1cc(N(CCCl)CCCl)c([N+](=O)[O-])cc1[N+](=O)[O-]	5.01	6.35	97%	1530	5.38	3.15	1800 µM (≈ 819 µg/mL)	3.16	205	61	3.01	4.89	91	2.98
CS(=O)(=O)c1cc([N+](=O)[O-])c(N(CCCl)CCCl)cc1C(=O)NCC(O)CO (centres undefined)	3.00	3.72	106%	6.4	3.13	2.70	16000 µM (≈ 7330 µg/mL)	2.92	3.3	2	2.63	3.37	2.3	3.07
CS(=O)(=O)NC(=O)c1cc(N(CCCl)CCCl)c([N+](=O)[O-])cc1[N+](=O)[O-]	3.65	3.56	100%	2	3.80	2.88	17000 µM (≈ 7300 µg/mL)	3.35	6.7	5.4	2.98	3.63	1.5	3.48
CC(O)CNC(=O)c1cc(N(CCCl)CCCl)c([N+](=O)[O-])cc1[N+](=O)[O-] (centres undefined)	4.72	5.59	107%	233	5.02	3.23	1200 µM (≈ 491 µg/mL)	3.23	75	30	3.15	4.68	21	3.36
O=C(O)CCNC(=O)c1cc(N(CCCl)CCCl)c([N+](=O)[O-])cc1[N+](=O)[O-]	2.74	3.37		13	3.19	2.19		2.33	11	3.5	2.24	3.33	9.5	2.31
CS(=O)(=O)OCCN(CCOS(C)(=O)=O)c1cc(C(=O)NCC(O)CO)c([N+](=O)[O-])cc1[N+](=O)[O-] (centres undefined)	4.64	5.10	54%	31	5.00	3.46	9000 µM (≈ 4900 µg/mL)	3.60	43	17	3.42	4.80	13	3.63
O=C(NOCCO)c1cc(N(CCCl)CCCl)c([N+](=O)[O-])cc1[N+](=O)[O-]	4.60	5.18	100%	85	4.96	3.05	2100 µM (≈ 864 µg/mL)	3.25	>90	39	< 2.92	4.89	76	3.12
CS(=O)(=O)OCCN(CCBr)c1cc(C(=O)NO)c([N+](=O)[O-])cc1[N+](=O)[O-]	5.94	6.39	48%	156	5.84	3.95	1500 µM (≈ 707 µg/mL)	4.20	115	100	3.84	6.05	112	4.01
O=C(NCCCN1CCOCC1)c1cc(N(CCCl)CCCl)c([N+](=O)[O-])cc1[N+](=O)[O-]	4.05	4.62	96%	8	4.26	3.79	22000 µM (≈ 10500 µg/mL)	3.70	14	1.9	3.16	3.98	3.4	3.46
O=C(NCCn1ccnc1)c1cc(N(CCCl)CCCl)c([N+](=O)[O-])cc1[N+](=O)[O-]	4.96	5.59	94%	52	5.39	3.79	500 µM (≈ 223 µg/mL)	3.75	140	18	3.36	4.34	6.6	3.56
O=C(NCCCN1CCOCC1)c1cc(N(CCBr)CCBr)c([N+](=O)[O-])cc1[N+](=O)[O-]	4.24	4.80	74%	3.6	4.47	3.87	860 µM (≈ 488 µg/mL)	4.25	7.3	2.4	3.57	4.80	9.2	3.83
O=C(NCCCn1ccnc1)c1cc(N(CCCl)CCCl)c([N+](=O)[O-])cc1[N+](=O)[O-]	4.43	4.35	70%	41	4.74	3.97	19000 µM (≈ 8730 µg/mL)	3.73	26	2.9	3.32	4.49	7.4	3.76
CN(C)CCNC(=O)c1cc(N(CCCl)CCCl)c([N+](=O)[O-])cc1[N+](=O)[O-]	4.18	4.46	103%	1.8	4.36	4.21		4.21	6	0.9	3.61	4.09	1.1	4.05
